One test relates to Escherichia coli. As to the kind of experiment: Antibacterial activity against Escherichia coli ATCC 25922 at 64 ug/mL by broth microdilution assay. In kind it is functional, organism-based. (In broth dilution the organism is exposed to a series of concentrations in liquid medium.)
Another test concerns BXPC-3. As to the kind of experiment: Cytotoxicity against human BxPC3 cells after 48 hrs by sulforhodamine B assay. The class given is functional. The note with it: BXPC-3, 48 h. In outline: (§1)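 Cells were grown in RPMI-1640 with 5% fetal bovine serum in 96-well plates for 24 h, then exposed to serial dilutions in DMSO vehicle for 48 h. Plates were fixed with trichloroacetic acid, stained with sulforhodamine B and read for optical density. GI50 is the concentration giving a 50% reduction in net protein increase.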
For orientation: Sulforhodamine B stains cellular protein and so reports cell mass.

The subject of the next test is Enterococcus faecalis. As to the kind of experiment: Antibacterial activity against Enterococcus faecalis ATCC 29212 at 64 ug/mL by broth microdilution assay. The class given is functional, organism-based.
The next test relates to Staphylococcus aureus. In words: Antibacterial activity against Staphylococcus aureus ATCC 29213 at 64 ug/mL by broth microdilution assay. The class given is functional, organism-based.
A further test relates to DU-145. As to the kind of experiment: Cytotoxicity against human DU145 cells after 48 hrs by sulforhodamine B assay. In kind it is functional. The note with it: DU-145, 48 h. The method in brief:
as §1

For another test, the system named is SF-268. In words: Cytotoxicity against human SF268 cells after 48 hrs by sulforhodamine B assay. Particulars: SF-268, 48 h. In kind it is functional. In outline: as §1
Test [1] concerns Streptococcus pyogenes. As to the kind of experiment: Antibacterial activity against Streptococcus pyogenes clinical isolate by broth microdilution assay in presence of 25% heat inactivated human serum. The class given is functional.
Test [2] relates to Stenotrophomonas maltophilia. As to the kind of experiment: Antibacterial activity against Stenotrophomonas maltophilia ATCC 13637 at 64 ug/mL by broth microdilution assay. In kind it is functional, organism-based.
Test [3] concerns Streptococcus pneumoniae. As to the kind of experiment: Antibacterial activity against Streptococcus pneumoniae ATCC 6303 by broth microdilution assay. The class given is functional.
Another test relates to Micrococcus luteus. In words: Antibacterial activity against Micrococcus luteus Presque Isle 456 at 64 ug/mL by broth microdilution assay. In kind it is functional, organism-based.
The next test deals with Candida albicans. In words: Antifungal activity against Candida albicans ATCC 90028 at 64 ug/mL by broth microdilution assay. In kind it is functional, organism-based.
A further test has as its system NCI-H460. As to the kind of experiment: Cytotoxicity against human NCI-H460 cells after 48 hrs by sulforhodamine B assay. The class given is functional. The note with it: NCI-H460, 48 h. In outline: as §1
For a further test, the system named is KM-20L2. In words: Cytotoxicity against human KM20L2 cells after 48 hrs by sulforhodamine B assay. Particulars: KM-20L2, 48 h. In kind it is functional. The method in brief: as §1
Test [4] deals with Streptococcus pneumoniae. As to the kind of experiment: Antibacterial activity against Streptococcus pneumoniae by broth microdilution assay in presence of 25% heat inactivated human serum. In kind it is functional.
The subject of another test is Enterobacter cloacae. In words: Antibacterial activity against Enterobacter cloacae ATCC 13047 at 64 ug/mL by broth microdilution assay. The class given is functional, organism-based.
For the next test, the system named is P388. In words: Cytotoxicity against mouse P388 cells after 48 hrs by coulter counter method. In kind it is functional. The note with it: P388, 48 h, read-out: ED50 (the source's name). The method in brief:
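Murine lymphocytic leukemia P388 cells were preincubated for 24 h in Fisher medium with 10% horse serum, then incubated 48 h with serial dilutions in DMSO vehicle. Cells were counted on a Coulter particle counter, and ED50 was taken as the concentration giving 50% growth inhibition.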

The test system of the next test is Neisseria gonorrhoeae. In words: Antibacterial activity against Neisseria gonorrhoeae ATCC 49226 at 64 ug/mL by broth microdilution assay. In kind it is functional, organism-based.
The subject of test [5] is Streptococcus pneumoniae. As to the kind of experiment: Antibacterial activity against multidrug-resistant Streptococcus pneumoniae ATCC 700673 by broth microdilution assay. In kind it is functional.
In test [6] the test system is Streptococcus pyogenes. In words: Antibacterial activity against Streptococcus pyogenes clinical isolate by broth microdilution assay. The class given is functional.
A further test concerns MCF7. As to the kind of experiment: Cytotoxicity against human MCF7 cells after 48 hrs by sulforhodamine B assay. The note with it: MCF7, 48 h. In kind it is functional. In outline: as §1
In a further test the test system is Cryptococcus neoformans. In words: Antifungal activity against Cryptococcus neoformans ATCC 90112 at 64 ug/mL by broth microdilution assay. In kind it is functional, organism-based.
In test [7] the test system is Streptococcus pneumoniae. As to the kind of experiment: Antibacterial activity against penicillin-resistant Streptococcus pneumoniae clinical isolate by broth microdilution assay. The class given is functional.

≈ marks a conversion by molar mass, not a printed value. Calls of active or inactive are those of the source.

With `CC[C@H](C)[C@H]1OC(=O)[C@H](C(C)C)NC(=O)[C@H](C)OC(=O)[C@@H](C(C)C)NC(=O)[C@@H]([C@@H](C)CC)OC(=O)[C@H](C(C)C)NC(=O)[C@H](C)OC(=O)[C@@H](C(C)C)NC(=O)[C@@H](CC(C)C)OC(=O)[C@H](C(C)C)NC(=O)[C@H](C)OC(=O)[C@@H](C(C)C)NC1=O`, the outcome (with Escherichia coli; with Enterococcus faecalis; with Staphylococcus aureus; in test [2]; in the test with Micrococcus luteus; in the test on Candida albicans) was inactive. Further, the result in the test on Enterobacter cloacae, in the test with Neisseria gonorrhoeae and with Cryptococcus neoformans was inactive. Further, the GI50 (usually the concentration that inhibits growth by half) in the test with BXPC-3 was found to be 0.00034 µg/mL (≈ 0.295 nM); in the test on DU-145 it was 0.00086 µg/mL (≈ 0.746 nM); in the test with SF-268 it was 0.0018 µg/mL (≈ 1.56 nM); in the test on NCI-H460, 0.00045 µg/mL (≈ 0.39 nM); with KM-20L2, 0.00026 µg/mL (≈ 0.225 nM); with MCF7, 0.00031 µg/mL (≈ 0.269 nM). Besides, the MIC (commonly the smallest concentration in the dilution series that meets the test's criterion for growth inhibition) is above 64 µg/mL with Streptococcus pyogenes [1]; 1 µg/mL (≈ 867 nM) in the test on Streptococcus pneumoniae [3]; above 64 µg/mL with Streptococcus pneumoniae [4]; below 0.5 µg/mL against Streptococcus pneumoniae [5]; 2 µg/mL (≈ 1730 nM) with Streptococcus pyogenes [6]; 1 µg/mL (≈ 867 nM) with Streptococcus pneumoniae [7]. Further, the MBC (as a rule, the smallest concentration meeting the test's criterion for killing) against Streptococcus pneumoniae [3] was 2 µg/mL (≈ 1730 nM); in the test on Streptococcus pneumoniae [5], below 0.5 µg/mL; against Streptococcus pyogenes [6], above 16 µg/mL; against Streptococcus pneumoniae [7] it was 1 µg/mL (≈ 867 nM). Besides, in the test on P388, the EC50 came to 0.013 µg/mL (≈ 11.3 nM).
With `CC(C)[C@@H]1NC(=O)[C@H](C)OC(=O)[C@@H](C(C)C)NC(=O)[C@@H](C(C)C)OC(=O)[C@H](C(C)C)NC(=O)[C@H](C)OC(=O)[C@@H](C(C)C)NC(=O)[C@@H](C(C)C)OC(=O)[C@H](C(C)C)NC(=O)[C@H](C)OC(=O)[C@@H](C(C)C)NC(=O)[C@@H](C(C)C)OC1=O` [VALINOMYCIN], the GI50 in the test with BXPC-3 was found to be 0.0019 µg/mL (≈ 1.71 nM); in the test with DU-145, 0.0035 µg/mL (≈ 3.15 nM); in the test with SF-268, 0.0027 µg/mL (≈ 2.43 nM); in the test on NCI-H460, 0.0025 µg/mL (≈ 2.25 nM); in the test on KM-20L2, 0.0008 µg/mL (≈ 0.72 nM); in the test with MCF7, 0.001 µg/mL (≈ 0.9 nM). In the test with P388, the EC50 came out at 0.12 µg/mL (≈ 108 nM).
Consider `CC[C@H](C)[C@H]1OC(=O)[C@H](C(C)C)NC(=O)[C@H](C)OC(=O)[C@@H](C(C)C)NC(=O)[C@@H]([C@@H](C)CC)OC(=O)[C@H](C(C)C)NC(=O)[C@H](C)OC(=O)[C@@H](C(C)C)NC(=O)[C@@H]([C@@H](C)CC)OC(=O)[C@H](C(C)C)NC(=O)[C@H](C)OC(=O)[C@@H](C(C)C)NC1=O` [BACILLISTATIN 1], for which the result (in the test on Escherichia coli; with Enterococcus faecalis; in the test on Staphylococcus aureus; in test [2]; in the test with Micrococcus luteus; in the test on Candida albicans) was inactive. The result in the test with Enterobacter cloacae, with Neisseria gonorrhoeae and in the test with Cryptococcus neoformans was inactive. In addition, the GI50 in the test on BXPC-3 is 0.00095 µg/mL (≈ 0.824 nM); in the test with DU-145 it was 0.0015 µg/mL (≈ 1.3 nM); in the test on SF-268 it was 0.00045 µg/mL (≈ 0.39 nM); with NCI-H460 it was 0.0023 µg/mL (≈ 1.99 nM); in the test with KM-20L2, 0.00087 µg/mL (≈ 0.754 nM); in the test with MCF7 it was 0.00061 µg/mL (≈ 0.529 nM). In addition, the MIC with Streptococcus pyogenes [1] was above 64 µg/mL; in the test with Streptococcus pneumoniae [3] it was 2 µg/mL (≈ 1730 nM); in the test with Streptococcus pneumoniae [4], above 64 µg/mL; against Streptococcus pneumoniae [5], below 0.5 µg/mL; with Streptococcus pyogenes [6], 2 µg/mL (≈ 1730 nM); in the test on Streptococcus pneumoniae [7] it was 1 µg/mL (≈ 867 nM). Besides, the MBC is 4 µg/mL (≈ 3470 nM) with Streptococcus pneumoniae [3], 1 µg/mL (≈ 867 nM) against Streptococcus pneumoniae [5], above 32 µg/mL in the test with Streptococcus pyogenes [6] and 2 µg/mL (≈ 1730 nM) in the test on Streptococcus pneumoniae [7]. Further, in the test with P388, the EC50 was found to be 0.023 µg/mL (≈ 19.9 nM).

Values taken from ChEMBL document CHEMBL1151986, “Antineoplastic agents. 570. Isolation and structure elucidation of bacillistatins 1 and 2 from a marine Bacillus silvestris” (2009).
